From ChEMBL document CHEMBL1142832, “Potent 4-aminopiperidine based antimalarial agents” (Bioorg Med Chem Lett, 2005) come the findings set out here.

Assay [1] deals with Plasmodium falciparum. In words: Inhibitory concentration against chloroquine-sensitive Plasmodium falciparum. Format: functional, organism-based.
Assay [2] has as its system Plasmodium falciparum. In words: Inhibition against multidrug-resistant Plasmodium falciparum infected erythrocytes. Format: functional, organism-based. The gist of the method:
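Multidrug-resistant P. falciparum Dd2 was grown in human red blood cells and assayed at the late ring stage. Parasite growth was read as [3H]-hypoxanthine incorporation. Each compound was run in duplicate, and the mean IC50 (nM) is reported.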

The subject of the next assay is HFF. In words: Cytotoxicity of compound was determined in human foreskin fibroblast assay. Format: functional. The gist of the method: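 Human foreskin fibroblasts were assayed in quadruplicate, and the average toxicity value is reported in nM.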
The species entered for a further assay is Homo sapiens. In words: Percent remaining of compound was determined in human S9 liver microsomes at 1 hr. Conditions: Liver S9 fraction.
The species named for a further assay is Mus musculus. Briefly: Percent remaining of compound was determined in mouse S9 liver microsomes at 1 hr. Conditions: Liver S9 fraction. Background: Liver microsomes are a subcellular fraction often used to study metabolism.

The term IC50 denotes the point on the concentration scale where inhibition reaches its midpoint.

Take `c1ccc(Oc2ccc(CNCCCNC3CCN(CC4CCCCC4)CC3)cc2)cc1`: the 50% inhibitory concentration (IC50) in the assay with Plasmodium falciparum [1] was found to be 0.03 µM.
On to `CCN(CCCNC1CCN(CC(c2ccccc2)c2ccccc2)CC1)CC1CCCCC1`, for which the midpoint of inhibition in the assay with Plasmodium falciparum [2], the IC50, lay at 0.2 µM. For the same compound, the Cytotoxicity with HFF worked out at 2200 nM.
On the same counts, the results for `c1ccc(C(CN2CCC(NCCCN3CCCC3)CC2)c2ccccc2)cc1` are 0.2 µM and 2500 nM.
For `CCNCCCNC1CCN(CC(c2ccccc2)c2ccccc2)CC1` the same measures were 2.5 µM and 2600 nM.
On the same counts, the results for `CCN(CCCNC1CCN(CC(c2ccccc2)c2ccccc2)CC1)CC(c1ccccc1)c1ccccc1` are 0.9 µM and 9900 nM.
In the assay on Plasmodium falciparum [2], `CCN(CCCNC1CCN(CC(c2ccccc2)c2ccccc2)CC1)CCc1ccc(Cl)cc1` showed an IC50 of 0.2 µM. Besides, in the assay on HFF, the Cytotoxicity is reported as 2000 nM.
On the same counts, the results for `CCN(CC)CCCNC1CCN(CC2CCCCC2)CC1` are 4.3 µM and 6000 nM.
On to `CCN(CC)CCCNC1CCN(CCC2CCCCC2)CC1`, for which it took 0.92 µM to reach half-maximal inhibition in the assay on Plasmodium falciparum [2] (IC50). In the assay on HFF, this compound yielded a Cytotoxicity of 2900 nM.
Turning to `CCN(CCCNC1CCN(CC(c2ccccc2)c2ccccc2)CC1)CCc1ccc(-c2ccccc2)cc1`, the level, % of control in the assay filed under Homo sapiens amounted to 45%; in the assay filed under Mus musculus, 113%. The same compound returned an IC50 in the assay on Plasmodium falciparum [2] of 0.075 µM. This compound also came in with a Cytotoxicity in the assay on HFF of 7600 nM.
As to `CCN(CC)CCCNC1CCN(CC(c2ccccc2)c2ccccc2)CC1`, the IC50 stood at 0.03 µM with Plasmodium falciparum [1] and 0.9 µM in the assay on Plasmodium falciparum [2]. The same compound showed a Cytotoxicity in the assay on HFF of 9900 nM.
In the assay with Plasmodium falciparum [2], `c1ccc(C(CN2CCC(NCCCN3CCCCC3)CC2)c2ccccc2)cc1` registered an IC50 of 0.2 µM. In addition, the Cytotoxicity in the assay on HFF is reported as 1200 nM.
In the assay on Plasmodium falciparum [2], `CCN(CC)CCCNC1CCN(CCc2ccc(-c3ccccc3)cc2)CC1` displayed an IC50 of 0.4 µM. Also, the Cytotoxicity with HFF is recorded as 1200 nM.
For `CN(C)CCCNC1CCN(CC(c2ccccc2)c2ccccc2)CC1` the same measures were 0.3 µM and 1300 nM.
For `CCN(CCCNC1CCN(CC(c2ccccc2)c2ccccc2)CC1)CCC1CCCCC1` the same measures were 0.25 µM and 2100 nM.
On the same counts, the results for `CCN(CC)CCCNC1CCN(CCc2ccc(Cl)cc2)CC1` are 0.85 µM and 2700 nM.
